Measles CPE = protection of cells from measles virus. Measles virus-infected cells, CPE protection, absorbance. protection (pct of control), % at 4 µM. 1.5% of 140,000 active; in the data active = protection mostly above about 24%, no sharp cut-off; inactive = mostly below about 26%
INS promoter inh = TRM-6 insulin promoter activity inhibition | inhibition, % at 2 µM | TRM-6 cells (human fetal islet line), insulin promoter-eGFP reporter, imaging; reporter expression induced with tamoxifen | 0.9% of 130,000 active | AID 1273;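 active = inhibition above the mean plus 3 SD, with well images judged a real hit on visual review, cut at about 60% in these data, passing the limit was not always enough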
Yeast lifespan up = extends the lifespan of yeast; S. cerevisiae growth with nicotinamide, OD615; deaD strain in restrictive glucose medium; AID 775; inhibition of the nicotinamide effect, % at 10 µM; 0.68% of 130,000 active;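 active = inhibition above a set limit, placed 3 SD over the median of all compounds, cut at about 26% in these data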
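System: Modified budding yeast, DeaD strain | Buffer or medium: Restrictive glucose medium | Also added: 1.5 mM nicotinamide | Doses: 10 µM single point, 0.25% DMSO | Schedule: 48 h compound exposure at 30 °C, humidified | Detection: Absorbance at 615 nm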
RAM inhibit = yeast RAM network inhibition; S. cerevisiae dse1pr::URA3 reporter, 5-FOA growth OD615, 2 d; analog-sensitive cbk1-as2 kinase mutant strain; inhibition, % at 50 µM; 1.8% of 190,000 active;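 active = inhibition above a set limit, 3 SD over mean compound inhibition, cut at about 8.4% in these data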;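 note: inhibition rescues growth on 5-FOA so higher OD means more RAM inhibition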
MDM2 E3 inh = blocks human Mdm2 ubiquitin ligase activity | AID 1230 | Q00987 | 0.11% of 210,000 active | cell-based MDM2 ubiquitination luciferase reporter, 2 h; 0 = plate control, 100 = twice control, blank-subtracted | signal enhancement, % at 5 µM;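 active = signal enhancement of 30% or more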;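 note: luminescence tracks abundance of the self-degrading MDM2-luciferase fusion protein; higher signal means inhibition of MDM2 E3 ligase activity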
Target sequence (Q00987 whole entry, looked up, the tested form may be a part): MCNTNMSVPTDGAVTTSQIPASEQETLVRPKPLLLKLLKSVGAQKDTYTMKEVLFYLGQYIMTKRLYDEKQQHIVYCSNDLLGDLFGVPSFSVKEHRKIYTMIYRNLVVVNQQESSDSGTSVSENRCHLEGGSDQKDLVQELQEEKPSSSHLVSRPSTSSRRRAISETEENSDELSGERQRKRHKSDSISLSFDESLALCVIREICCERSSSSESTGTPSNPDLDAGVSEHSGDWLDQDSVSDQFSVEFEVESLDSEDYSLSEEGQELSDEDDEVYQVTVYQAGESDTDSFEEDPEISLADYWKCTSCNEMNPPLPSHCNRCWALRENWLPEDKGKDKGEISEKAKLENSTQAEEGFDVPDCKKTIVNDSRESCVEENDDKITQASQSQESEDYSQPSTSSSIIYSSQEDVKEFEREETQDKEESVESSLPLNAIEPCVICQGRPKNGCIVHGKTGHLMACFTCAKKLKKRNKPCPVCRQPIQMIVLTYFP
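Test system: mammalian cells stably expressing self-ubiquitinating, self-degrading MDM2 E3–luciferase fusion; Amount: 2000 cells in each well; Medium: DMEM; Schedule: 4 h settle plus 2 h compound, 37 °C; Technique: SteadyLite luciferase luminescence after 15 min room-temperature reagent incubation; Benchmarks: plate control and blank wells.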
Yeast growth inh = chemicals that inhibit yeast BB579 growth in restrictive medium (lifespan-shortening candidates); S. cerevisiae BB579 growth, OD615, 48 h; inhibition, % at 10 µM; 0.51% of 140,000 active; AID 804;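 active = inhibition above a set limit, 3 SD over the mean compound inhibition, cut at about 44% in these data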
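Test system: DeaD yeast strain BB579 / Buffer or medium: restrictive glucose-based CSMM-D medium / Doses: single 10 µM dose / Schedule: 4 h cell preincubation, 48 h compound exposure, 30 °C humidified / Technique: culture absorbance at 615 nm / Controls: amphotericin B positive control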
Numbers stand for hits. The list is not random: actives were taken first. Their share in the collection is about 4%.

CCc1ccc(N(C(=O)c2csnn2)C(C(=O)NCc2ccccc2)c2ccco2)cc1 (stereo not given) was read as Measles CPE 34.7, INS promoter inh inactive, Yeast lifespan up inactive, RAM inhibit inactive, MDM2 E3 inh inactive and Yeast growth inh inactive.
COc1ccccc1C(CC(=O)c1ccccc1)CC(=O)c1ccccc1 was read as INS promoter inh inactive, RAM inhibit 11.3 and MDM2 E3 inh inactive.
CC(=O)c1ccc(NC(=S)NCc2ccc(Cl)cc2Cl)cc1 was read as RAM inhibit inactive and MDM2 E3 inh inactive.
`CC(=O)Nc1ccc(S(=O)(=O)N(C)c2ccc(O)cc2)cc1` gave Measles CPE 44, INS promoter inh inactive, Yeast lifespan up inactive, RAM inhibit inactive, MDM2 E3 inh inactive and Yeast growth inh inactive.
Screening O=C(COC(=O)Cc1ccc(S(=O)(=O)N2CCCCC2)s1)Nc1ccc2c(c1)OCO2 returned Measles CPE inactive, INS promoter inh inactive, Yeast lifespan up inactive, RAM inhibit 9.4, MDM2 E3 inh inactive and Yeast growth inh inactive.
Cc1noc(C)c1COc1cccc(C(=O)OCCOc2ccc(F)cc2)c1 was read as Measles CPE inactive, INS promoter inh inactive, Yeast lifespan up inactive, RAM inhibit 8.7, MDM2 E3 inh inactive and Yeast growth inh inactive.
CCCCNc1c(N)n(CCCC)c(=O)[nH]c1=O was read as Measles CPE inactive, INS promoter inh inactive, Yeast lifespan up inactive, RAM inhibit inactive, MDM2 E3 inh inactive and Yeast growth inh inactive.
Screening O=P(CO)(Cc1ccccc1)Cc1ccccc1 returned Measles CPE inactive, INS promoter inh inactive, Yeast lifespan up 55, RAM inhibit inactive, MDM2 E3 inh inactive and Yeast growth inh inactive.
CCCC(=O)n1nc(-c2ccc(C)cc2)nc1NCc1ccco1 was read as RAM inhibit inactive and MDM2 E3 inh inactive.
Screening O=S(=O)(/C=C/c1ccccc1)NC1CCCCCCC1 returned Measles CPE inactive, INS promoter inh inactive, Yeast lifespan up 27, RAM inhibit inactive, MDM2 E3 inh inactive and Yeast growth inh inactive.
`COc1cccc(OC)c1OCCN(C)C` gave Measles CPE inactive, INS promoter inh 70, Yeast lifespan up inactive, RAM inhibit inactive, MDM2 E3 inh inactive and Yeast growth inh inactive.
`Cc1nc2ncnn2c(N2CCN(C(=O)Cc3cccs3)CC2)c1C` gave Measles CPE inactive, INS promoter inh inactive, Yeast lifespan up inactive, RAM inhibit inactive, MDM2 E3 inh inactive and Yeast growth inh inactive.
For CC(Oc1ccc(Cl)cc1Cl)c1nc(-c2ccc(NC(=O)c3ccccn3)cc2)no1 (stereo not given) the results were Measles CPE inactive, INS promoter inh inactive, RAM inhibit 11.0, MDM2 E3 inh inactive and Yeast growth inh inactive.
For Cc1cc(C)n(C(=O)CNC(=O)C(c2ccccc2)c2ccccc2)n1 the results were Measles CPE inactive, INS promoter inh inactive, RAM inhibit 8.8, MDM2 E3 inh inactive and Yeast growth inh inactive.
`CCC(=O)Nc1cc(=O)[nH]c2nc(-c3ccc(Cl)cc3)nn12` gave MDM2 E3 inh inactive.
For O=C(c1ccco1)n1nc(-c2cccnc2)nc1NCc1ccco1 the results were INS promoter inh inactive, RAM inhibit inactive and MDM2 E3 inh inactive.
For Clc1ccc(CCNc2nc3ccccc3s2)cc1 the results were Measles CPE inactive, INS promoter inh inactive, Yeast lifespan up inactive, RAM inhibit inactive, MDM2 E3 inh inactive and Yeast growth inh 67.7.
`CCOC(=O)COc1ccc(/C=C/[N+](=O)[O-])c(OCC(=O)OCC)c1` gave Measles CPE inactive, Yeast lifespan up inactive, RAM inhibit inactive, MDM2 E3 inh inactive and Yeast growth inh inactive.
For CC(=O)Nc1ccc(S(=O)(=O)N(C)c2ccccc2)cc1 the results were Measles CPE inactive, INS promoter inh inactive, Yeast lifespan up inactive, RAM inhibit inactive, MDM2 E3 inh inactive and Yeast growth inh inactive.
For Cc1ccccc1OCCn1cnc2cc([N+](=O)[O-])ccc2c1=O the results were RAM inhibit inactive and MDM2 E3 inh inactive.
For CC(/C=C1\SC(=S)N(c2ccc(C(=O)O)cc2)C1=O)=C\c1ccccc1 the results were MDM2 E3 inh inactive.
Screening COc1ccc2cc3[n+](cc2c1OC)CCc1cc2c(cc1-3)OCO2 returned Measles CPE inactive, INS promoter inh 66.7, Yeast lifespan up inactive, RAM inhibit inactive and Yeast growth inh inactive.
Screening CCCCn1c(N)c(S(=O)(=O)c2ccc(C)cc2)c2nc3ccccc3nc21 returned Measles CPE inactive, INS promoter inh inactive, Yeast lifespan up inactive, RAM inhibit 9.5, MDM2 E3 inh inactive and Yeast growth inh inactive.
`CCNC(=S)N/N=C/c1cccc(/C=N/NC(=S)NCC)c1` gave RAM inhibit 10.0 and MDM2 E3 inh inactive.
`CC(=O)Oc1ccc(N(C(C)=O)S(=O)(=O)c2ccc(C)c([N+](=O)[O-])c2)cc1` gave Measles CPE inactive, INS promoter inh inactive, Yeast lifespan up inactive, RAM inhibit inactive, MDM2 E3 inh inactive and Yeast growth inh inactive.
For CC(=O)Nc1ccc(N=Nc2ccc(O)cc2)cc1 the results were Measles CPE inactive, INS promoter inh inactive, Yeast lifespan up inactive, RAM inhibit inactive, MDM2 E3 inh inactive and Yeast growth inh inactive.
For Cc1ccc2cc3cc(C(=O)NCc4ccc5c(c4)OCO5)oc3nc2c1 the results were Measles CPE 34, INS promoter inh inactive, Yeast lifespan up inactive, RAM inhibit inactive, MDM2 E3 inh inactive and Yeast growth inh inactive.
CC1CCc2nc(/C(C#N)=C/c3ccncc3)sc2C1 (stereo not given) was read as RAM inhibit inactive and MDM2 E3 inh inactive.
Screening O=C(c1ccco1)N(Cc1ccc([N+](=O)[O-])cc1)c1ccc(Br)cc1 returned Measles CPE inactive, INS promoter inh inactive, Yeast lifespan up inactive, RAM inhibit 8.4, MDM2 E3 inh inactive and Yeast growth inh inactive.
Cc1ccccc1NC(=O)/C(C#N)=C/c1ccsc1 was read as Measles CPE inactive, INS promoter inh inactive, Yeast lifespan up inactive, RAM inhibit inactive, MDM2 E3 inh inactive and Yeast growth inh inactive.
`COC(=O)C1=C(C)N(Cc2ccccc2)C(=O)N[C@H]1c1ccccc1` gave Measles CPE inactive, INS promoter inh inactive, Yeast lifespan up inactive, RAM inhibit inactive and Yeast growth inh inactive.
For CC(=O)Nc1ccc(Nc2cc(C)nc3c(-c4ccccc4)cnn23)cc1 the results were INS promoter inh 75, Yeast lifespan up inactive, RAM inhibit inactive, MDM2 E3 inh inactive and Yeast growth inh inactive.
FC(F)(F)c1cc(-c2ccco2)nc(-n2nc(C(F)(F)F)cc2C2CC2)n1 was read as Measles CPE inactive, INS promoter inh inactive, Yeast lifespan up inactive, RAM inhibit 9.1, MDM2 E3 inh inactive and Yeast growth inh inactive.
Screening CCCCN(C)S(=O)(=O)c1c(C)[nH]c(=O)[nH]c1=O returned Measles CPE inactive, INS promoter inh inactive, Yeast lifespan up inactive, RAM inhibit inactive, MDM2 E3 inh inactive and Yeast growth inh inactive.
Screening CN(C)CCCNC(NC(=O)/C=C/c1ccccc1)C(Cl)(Cl)Cl (stereo not given) returned MDM2 E3 inh inactive.

Assay outcomes as filed in PubChem.
